Molecules are shown by their SMILES.

The text below walks through data of BindingDB's records for doi:10.1016/j.bmc.2010.02.001 (University of Alberta, 2010).

The target in the assay is LL-diaminopimelate aminotransferase, chloroplastic (Arabidopsis thaliana, UniProt Q93ZN9). As to the kind of experiment: Inhibition of Arabidopsis thaliana LL-DAP-AT expressed in Escherichia coli by aminobenzaldehyde-based assay. An outline of the steps: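 Recombinant C-terminal His6-tagged enzyme in 1 mL cells at 0.0043 mg/mL final. Final substrates: 8.5 mM 2-oxoglutarate, 7 mM 2-aminobenzaldehyde, 2.0 mM LL-DAP (racemic DAP), in 100 mM HEPES-KOH pH 7.6. Inhibitor in DMSO at 200, 100, 50, 25, 10 and 5 µM final. A440 read every 2 min for 200 min. Initial slopes compared with the DMSO control gave percentage inhibition, from which IC50 was calculated.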
Chain of LL-diaminopimelate aminotransferase, chloroplastic (Q93ZN9 whole entry): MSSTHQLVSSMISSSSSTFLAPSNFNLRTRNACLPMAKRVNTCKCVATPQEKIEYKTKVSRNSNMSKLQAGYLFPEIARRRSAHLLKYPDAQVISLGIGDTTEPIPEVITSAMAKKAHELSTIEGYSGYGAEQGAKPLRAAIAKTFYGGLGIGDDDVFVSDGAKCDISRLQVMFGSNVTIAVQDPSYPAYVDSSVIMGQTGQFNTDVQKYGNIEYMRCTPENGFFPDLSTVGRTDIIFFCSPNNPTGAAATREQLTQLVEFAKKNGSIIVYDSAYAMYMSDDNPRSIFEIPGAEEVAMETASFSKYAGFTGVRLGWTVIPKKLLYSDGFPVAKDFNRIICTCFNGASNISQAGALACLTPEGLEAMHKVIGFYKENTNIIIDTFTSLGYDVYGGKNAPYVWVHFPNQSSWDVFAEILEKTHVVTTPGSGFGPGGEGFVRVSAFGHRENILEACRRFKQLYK

In the case of `NC(N=NCc1ccc(-c2cccc([N+](=O)[O-])c2)o1)=N[N+](=O)[O-]` [N'-nitro-2-((5-(3-nitrophenyl)furan-2-yl)methylene)hydrazinecarboximidamide], the IC50 was greater than 200 µM.

By IC50 is commonly meant the point on the concentration scale where inhibition reaches its midpoint. Lower therefore signals inhibition by little substance.
